From publication PMC11579378 (Scientific Reports, 2024)
Where no end group is shown, it is not given here.

Target: ACE1 (Homo sapiens, UniProt P12821)
Assay: In vitro ACE1 inhibition assay
Type: biochemical
Outline: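 Commercial WST colorimetric kit, run per the manufacturer's instructions. Test peptides were diluted in PBS to 0.01–100 µM and mixed with substrate buffer and enzyme working solution, then incubated 1 h at 37 °C. Indicator working solution was added for 5 min at room temperature, and absorbance was read at 450 nm. Blanks with and without enzyme were included. Assays were run in triplicate, and IC50 was obtained by nonlinear regression of inhibition against concentration.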

ACE1, sequence (P12821 30-1306): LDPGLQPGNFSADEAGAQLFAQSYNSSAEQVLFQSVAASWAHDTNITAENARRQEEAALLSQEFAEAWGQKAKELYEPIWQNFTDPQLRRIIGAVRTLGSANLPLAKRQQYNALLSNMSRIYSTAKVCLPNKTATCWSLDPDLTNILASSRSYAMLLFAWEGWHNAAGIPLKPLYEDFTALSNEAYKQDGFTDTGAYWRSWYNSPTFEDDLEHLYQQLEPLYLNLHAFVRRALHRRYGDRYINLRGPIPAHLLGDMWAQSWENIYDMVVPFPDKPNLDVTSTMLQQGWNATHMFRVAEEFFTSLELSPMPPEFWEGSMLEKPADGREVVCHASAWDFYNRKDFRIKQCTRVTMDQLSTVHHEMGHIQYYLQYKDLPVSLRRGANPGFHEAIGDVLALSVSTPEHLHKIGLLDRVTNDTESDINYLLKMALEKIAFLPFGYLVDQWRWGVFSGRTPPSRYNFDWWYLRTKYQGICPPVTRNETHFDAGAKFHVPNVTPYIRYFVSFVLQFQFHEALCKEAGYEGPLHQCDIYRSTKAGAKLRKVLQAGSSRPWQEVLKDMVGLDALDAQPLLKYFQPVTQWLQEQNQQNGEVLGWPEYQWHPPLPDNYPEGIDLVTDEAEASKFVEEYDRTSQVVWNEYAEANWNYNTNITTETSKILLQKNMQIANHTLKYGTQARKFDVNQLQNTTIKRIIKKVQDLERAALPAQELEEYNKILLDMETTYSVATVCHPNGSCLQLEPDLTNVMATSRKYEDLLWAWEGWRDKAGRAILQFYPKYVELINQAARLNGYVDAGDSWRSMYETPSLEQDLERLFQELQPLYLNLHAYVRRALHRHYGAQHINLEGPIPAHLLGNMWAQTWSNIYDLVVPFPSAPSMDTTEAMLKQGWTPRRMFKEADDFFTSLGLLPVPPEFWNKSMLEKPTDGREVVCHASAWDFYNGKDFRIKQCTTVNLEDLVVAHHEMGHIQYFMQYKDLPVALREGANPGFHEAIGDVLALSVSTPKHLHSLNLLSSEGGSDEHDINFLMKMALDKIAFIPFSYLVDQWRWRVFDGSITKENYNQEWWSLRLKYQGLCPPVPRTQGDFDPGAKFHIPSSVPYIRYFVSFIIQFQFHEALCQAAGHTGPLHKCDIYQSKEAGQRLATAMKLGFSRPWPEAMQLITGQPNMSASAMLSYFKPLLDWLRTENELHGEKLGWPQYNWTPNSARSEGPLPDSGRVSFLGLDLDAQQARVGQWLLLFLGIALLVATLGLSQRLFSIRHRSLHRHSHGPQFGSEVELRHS

Compound	IC50 [µM]
CC(C)C[C@H](NC(=O)[C@H](Cc1ccccc1)NC(=O)[C@H](CCCCN)NC(=O)[C@H](Cc1ccccc1)NC(=O)[C@H](CC(N)=O)NC(=O)[C@@H](NC(=O)[C@@H]1CCCN1)C(C)C)C(=O)N[C@@H](CO)C(=O)N[C@@H](Cc1cnc[nH]1)C(=O)O [Hp-F, Hemopressin-F]	6.22 ± 0.44
CC(C)C[C@H](NC(=O)[C@H](CC(C)C)NC(=O)[C@H](CCCCN)NC(=O)[C@H](Cc1ccccc1)NC(=O)[C@H](CC(N)=O)NC(=O)[C@@H](NC(=O)[C@@H]1CCCN1)C(C)C)C(=O)N[C@@H](CO)C(=O)N[C@@H](Cc1c[nH]cn1)C(=O)O [Hp-L, Hemopressin-L]	3.86 ± 0.87
RVDPVNFKFLSH [RVD-Hp-F, RVD-Hemopressin-F]	12.4 ± 2.92
RVDPVNFKLLSH [RVD-Hp-L, RVD-Hemopressin-L]	2.52 ± 0.11
VDPVNFKFLSH [VD-Hp-F, VD-Hemopressin-F]	10.8 ± 0.79
VDPVNFKLLSH [VD-Hp-L, VD-Hemopressin-L]	4.54 ± 0.83
